Data on 5 molecules can be found in article PMC10966424 (Experimental and Therapeutic Medicine, 2024).

The nature of series [1]: MTT cell viability, DH82 macrophages. The class given is cell-based, canine. To be noted: dog. A digest of the protocol: (§1)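 Cells are seeded at 1x10^5 cells/well, cultured for 24 h, then exposed to test compound at various concentrations for a further 24 h. MTT is added, formazan is dissolved in DMSO and absorbance is read at 570 nm. The tabulated viability is at 200 µM. Done at least in triplicate.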

The test system of series [2] is NO production in LPS-stimulated RAW 264.7 cells. Briefly: LPS-stimulated NO production. The class given is cell-based, murine. To be noted: Mus musculus, RAW264.7, 24 h, read-out: IC50 of NO, LPS (0.1 µg/ml)-stimulated RAW 264.7 cells, 24 h. A digest of the protocol: (§2)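 Macrophages are grown in DMEM with 10% FBS at 37 °C and 5% CO2, seeded at 1x10^5 cells/well and cultured for 24 h. They are pretreated with test compound for 1 h, then given LPS for 24 h (RAW 264.7: 0.1 µg/ml; DH82: 2 µg/ml). Medium NO is measured by Griess reagent against a standard curve; supernatant PGE2 is measured by ELISA. Done at least in triplicate.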

The nature of series [3]: MTT cell viability, RAW 264.7 macrophages. The class given is cell-based, murine. To be noted: mouse. Put shortly:
as §1

The test system of series [4] is PGE2 production in LPS-stimulated RAW 264.7 cells. As to the kind of experiment: LPS-stimulated PGE2 production. It counts as cell-based, murine. To be noted: Mus musculus, RAW264.7, 24 h, read-out: IC50 of PGE2, LPS (0.1 µg/ml)-stimulated RAW 264.7 cells, 24 h. Put shortly:
as §2

In series [5] the test system is iNOS. Briefly: Western blot iNOS protein expression, RAW 264.7. It counts as cell-based, murine. To be noted: LPS-stimulated RAW 264.7; compared with nialamide. A digest of the protocol: (§3)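 Cells (2x10^5/well) are cultured for 24 h and pretreated with test compound for 1 h. LPS follows for 24 h (RAW 264.7: 0.1 µg/ml; DH82: 2 µg/ml). RIPA lysates (40 µg protein, BCA-quantified) are run on 10% SDS-PAGE and transferred to PVDF. Membranes are blocked in 5% milk, probed overnight at 4 °C with anti-iNOS and anti-COX-2 (1:1,000; canine-specific antibodies for DH82), then HRP secondary (1:3,000) for 2 h. Detection is ECL; densitometry uses GAPDH as the internal control; n=3.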

Series [6] has as its system COX-2. As to the kind of experiment: Western blot COX-2 protein expression, RAW 264.7. It counts as cell-based, murine. To be noted: LPS-stimulated RAW 264.7; compared with nialamide. A digest of the protocol:
as §3

A short description of the next series: DPPH radical scavenging. To be noted: compared with parent nialamide; 50 to 200 µM. Put shortly: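 DPPH (200 µM in EtOH) is mixed 1:2 by volume with test compound solutions (50 to 200 µM in 70% EtOH). The mixture is incubated at 30 °C in the dark for 15 min, and the drop in absorbance at 517 nm is read. Scavenging % = [1-(A2/A1)]x100, where A1 is the blank without sample. (+)-Catechin is the positive control; n=3.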

A further series has as its system TNF-α. As to the kind of experiment: LPS-stimulated TNF-α production. The class given is cell-based, murine. To be noted: LPS-stimulated RAW 264.7; compared with nialamide. A digest of the protocol:
(§4)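 Seeding is 1x10^5 cells/well in DMEM with 10% FBS, followed by 24 h culture. Cells receive test compound for 1 h before LPS stimulation for 24 h (RAW 264.7: 0.1 µg/ml LPS; DH82: 2 µg/ml LPS). TNF-α, IL-6 and IL-10 in the culture medium are quantified by ELISA kits; n=3.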

Series [7] relates to COX-2. Briefly: Western blot COX-2 protein expression, DH82. It counts as cell-based, canine. Conditions: LPS-stimulated DH82; compared with nialamide. A digest of the protocol: as §3
Another series has as its system IL-10. As to the kind of experiment: LPS-stimulated IL-10 production. The class given is cell-based, murine. Conditions: LPS-stimulated RAW 264.7; compared with nialamide. A digest of the protocol: as §4
The subject of the next series is IL-6. Briefly: LPS-stimulated IL-6 production. The class given is cell-based, murine. To be noted: LPS-stimulated RAW 264.7; compared with nialamide. A digest of the protocol: as §4
Series [8] concerns ROS production in LPS-activated RAW 264.7 macrophages. Briefly: Intracellular ROS. It counts as cell-based, murine. Conditions: LPS 0.1 µg/ml, 50 to 200 µM, DCFH-DA.
Series [9] relates to iNOS. Briefly: Western blot iNOS protein expression, DH82. The class given is cell-based, canine. To be noted: LPS-stimulated DH82; compared with nialamide. Put shortly:
as §3

For the next series, the system named is NF-κB. Briefly: Western blot NF-κB phosphorylation, RAW 264.7. Conditions: RAW 264.7 cells. The class given is cell-based, murine. Put shortly:
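RAW 264.7 cells (2x10^5/well) are pretreated with test compound for 1 h, then stimulated with 0.1 µg/ml LPS for 24 h. RIPA lysates (40 µg) are separated on 10% SDS-PAGE and blotted to PVDF. Blots are probed overnight at 4 °C with anti-p-p65, p65, p-IκB and IκB (1:1,000), followed by HRP secondary and ECL detection. GAPDH is the loading control; three independent experiments.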

The nature of another series: ABTS+ radical scavenging. To be noted: compared with parent nialamide. A digest of the protocol:
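ABTS radical cation formed by mixing 7 mM ABTS in ethanol with 2.4 mM potassium persulfate and holding it in the dark at 25 °C for 24 h. The solution is added to test compound at several concentrations, mixed for 30 sec, then incubated for 30 min at 25 °C. Scavenging % = [1-(A2/A1)]x100, where A1 is the blank without sample. (+)-Catechin is the positive control; n=3.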

Series [10] deals with Mycobacterium tuberculosis. To be noted: at low concentrations; cited from earlier work.

Take `NC(=O)c1ccncc1` [Compound 7, isonicotinamide]: the viability at 24 h, 200 µM in series [1] came to 98.4 ± 1.2%; in series [3], 101 ± 1.9%. Moreover, the IC50 in series [2] and in series [4] was over 200 µM throughout.
Consider `O=C(CCO)NCc1ccccc1` [Compound 5, 3-hydroxy-N-benzylpropanamide], for which the iNOS protein expression result with iNOS [5] and in the series with iNOS [9] was “significant dose-dependent suppression” throughout. Moreover, the COX-2 protein expression result in the series with COX-2 [6] and in the series with COX-2 [7] was “significant dose-dependent suppression” throughout. Besides, in “DPPH radical scavenging”, the “DPPH radical scavenging activity” value is “enhancement”. The viability at 24 h, 200 µM in series [1] was determined as 97.2 ± 1%; in [3] it was 99.9 ± 2.2%. Also, the TNF-α production entry in the series with TNF-α is reported as “potent dose-dependent suppression”. Moreover, the IL-10 production result in the series on IL-10 was “potent dose-dependent suppression”. In the series with IL-6, the IL-6 production entry is recorded as “potent dose-dependent suppression”. Further, the IC50 in series [2] amounted to 63.5 ± 0.8 µM; in [4], 55.4 ± 0.7 µM. Also, the ROS production result in series [8] is “effectively suppress ROS production in a dose-dependent manner”. Moreover, in the series on NF-κB, the “LPS-stimulated phosphorylation of NF-κB” value is listed as “dose-dependent inhibition”. Moreover, the “ABTS+ scavenging activity” value in “ABTS+ radical scavenging” was “enhancement”.
On to `COCCC(=O)NCc1ccccc1` [Compound 4, 3-methoxy-N-benzylpropanamide], for which the results for the viability at 24 h, 200 µM in series [1] and in [3] were 97.6 ± 1.1% and 102 ± 2.2%, respectively. The IC50 turned out to be 178 ± 2 µM in [2] and 161 ± 2 µM in series [4].
Regarding `O=C(CCNNC(=O)c1ccncc1)NCc1ccccc1` [Compound 1, nialamide, reference compound], the figures for the viability at 24 h, 200 µM in series [1] and in series [3] were 99.9 ± 1.2% and 102 ± 2.3%, respectively. The IC50 in [2] and in series [4] was over 200 µM throughout. In addition, the “inhibition of Mycobacterium tuberculosis” value in [10] is “effectively inhibits”.
For `NCCC(=O)NCc1ccccc1` [Compound 3, 3-amino-N-benzylpropanamide], the figures for the viability at 24 h, 200 µM in [1] and in series [3] were 99.7 ± 1.2% and 102 ± 2%, respectively. For the same molecule, the IC50 in series [2] is 170 ± 1.9 µM; in series [4], 155 ± 1.9 µM.
